# CHRM1 antagonist: human M1 muscarinic receptor antagonists, primary screen, CHO-K1 cells, Fluo-8 calcium fluorescence, 1536-well | actives 1.3% (n = 360,000) | Muscarinic acetylcholine receptor M1 (Homo sapiens), P11229 | CHO-K1 hM1, ACh EC80 antagonist | inhibition, % at 3 µM;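 active means percent inhibition above its own plate's cutoff, namely the mean of that plate's compound wells plus 3 SD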;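 further: peak over basal fluorescence ratio during 140 s after agonist addition; 0% = ACh EC80 plus DMSO and 100% = DMSO alone without agonist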
# Target sequence (P11229 whole entry, looked up): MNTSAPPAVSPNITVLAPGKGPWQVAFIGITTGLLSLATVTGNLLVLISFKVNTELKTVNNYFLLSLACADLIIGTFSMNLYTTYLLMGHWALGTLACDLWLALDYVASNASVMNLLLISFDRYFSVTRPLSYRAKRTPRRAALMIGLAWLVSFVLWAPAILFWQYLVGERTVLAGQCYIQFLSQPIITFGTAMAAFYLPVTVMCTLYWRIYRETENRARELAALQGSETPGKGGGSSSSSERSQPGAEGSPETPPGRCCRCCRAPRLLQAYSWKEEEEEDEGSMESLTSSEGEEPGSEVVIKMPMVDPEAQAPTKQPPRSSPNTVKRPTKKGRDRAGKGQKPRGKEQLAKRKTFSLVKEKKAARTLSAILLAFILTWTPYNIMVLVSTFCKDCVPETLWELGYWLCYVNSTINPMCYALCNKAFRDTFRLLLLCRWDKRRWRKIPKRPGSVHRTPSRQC
# M5 PAM: human M5 muscarinic receptor positive allosteric modulators, primary screen, CHO-K1 cells, Fluo-8 calcium fluorescence; CHO-K1 hM5, ACh EC20 PAM; 0% = ACh EC20, 100% = ACh EC100; activation, % at 3 µM; actives 0.3% (n = 360,000);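 active means activation above the run cutoff, the mean activation of all test compounds plus 3 SD, cut at about 18% in these data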
#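 system = human M5 receptor in CHO-K1 cells | compound = one concentration, 3 µM final (nominal) | schedule = Post-acetylcholine fluorescence recording 140 s | signal = Fluo-8 calcium dye fluorescence, kinetic read | benchmarks = low control EC20 acetylcholine (0%), high control EC100 acetylcholine (100%) | repeats = singlicate, one well per test compound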
# M1 PAM: human M1 muscarinic receptor positive allosteric modulators, primary screen, CHO-K1 cells, Fluo-8 calcium fluorescence, 1536-well. CHO-K1 hM1, ACh EC20; 0% = ACh EC20, 100% = maximal ACh. AID 588819, 2011. activation, % at 3 µM. Muscarinic acetylcholine receptor M1 (Homo sapiens), P11229. actives 0.088% (n = 360,000); in the data active means activation above about 19%, passing the limit was not always enough
# CHRM5 antagonist: human M5 muscarinic receptor antagonists, primary screen, CHO cells, Fluo-8 calcium fluorescence. Muscarinic acetylcholine receptor M5 (Homo sapiens), P08912. CHO-hM5 cells, ACh EC80. inhibition, % at 3 µM. actives 0.59% (n = 360,000). AID 624040, 2012;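 active means inhibition above a per-plate cutoff, the mean of that plate's test compounds plus 3 SD, cut at about 27% in these data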;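 further: 0% = acetylcholine EC80 with DMSO and 100% = DMSO without agonist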
# M1 ag: human M1 muscarinic receptor agonists, primary screen, Fluo-8 calcium fluorescence, CHO-K1 cells, HTS. Muscarinic acetylcholine receptor M1 (Homo sapiens), P11229. CHO-K1 hM1, agonist mode; 0% DMSO, 100% acetylcholine EC100. activation, % at 3 µM. actives 0.33% (n = 360,000);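 active means activation above the run's mean compound activation plus 3 SD, cut at about 16% in these data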;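 further: peak over basal fluorescence ratio within a 140 s kinetic read after compound addition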
# M5 ag: human M5 muscarinic receptor agonists, primary screen, CHO-K1 cells, Fluo-8 calcium fluorescence. CHO-K1 hM5 cells; 0% DMSO wells, 100% maximal acetylcholine response. Muscarinic acetylcholine receptor M5 (Homo sapiens), P08912. activation, % at 3 µM. AID 624037, 2012. actives 0.19% (n = 360,000);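 active means activation above the run's mean over test compounds plus 3 SD, cut at about 23% in these data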;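 further: signal is peak over basal fluorescence ratio across the kinetic read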
# Starred values were filed as active, the others as inactive; / = no result shown. Sampled rows, rich in hits. Any-hit rate of the full collection: about 2%.
SMILES,CHRM1 antagonist,M5 PAM,M1 PAM,CHRM5 antagonist,M1 ag,M5 ag
CN1CCC(OC(c2ccccc2)c2ccc(Cl)cc2)C1 (centres undefined),99.5*,-41.1,-30.7,88.7*,-1.1,-9.6
O=C(Nc1nnc(SCC(=O)N2CCCCC2)s1)c1c(F)cccc1F,-26.6,11.0,28.3*,-6.8,4.2,-1.1
CC(c1ccccc1)C1OCC(C[N+]2(C)CCCCC2)O1 (centres undefined),98.6*,-17.6,-23.2,30.1*,-5.9,-9.1
COc1cc(/C=C2\SC(N)=NC2=O)cc(Br)c1O,-15.6,-9.5,13.2,-7.0,3.7,23.7*
CSc1ccc(C(=O)C2CCCN(Cc3ccc(N4CCNC4=O)cc3)C2)cc1 (centres undefined),96.6*,-14.1,-28.4,-4.0,-11.0,-11.2
CN(C)CCNc1nc(-c2ccccc2CO)c2sccc2n1,74.0*,-20.1,-29.3,37.0*,-9.7,-3.8
CC1(C(=O)Nc2ccc(F)c(Cl)c2)Cc2c(-c3ccc(C(N)=O)cc3)ccnc2O1 (centres undefined),-9.6,-5.3,9.9,6.1,4.2,5.1
CC(=O)NC(C)(c1ccccc1)c1nc(-c2cccc(F)c2)cs1 (centres undefined),1.0,-3.5,-0.6,-10.3,-6.4,-1.9
COc1ccc(C(C)=O)cc1Cn1c(C)c(C(=O)NC2CC2)sc1=O,-3.9,0.3,2.1,-2.1,-6.5,0.2
S=C1NCN(Cc2ccco2)CN1,10.3,23.5*,-6.3,-5.5,0.7,4.9
COc1ccc(-c2cn3cccnc3n2)cc1F,-6.9,18.3*,11.4,-4.9,-7.8,-0.1
S=C(Nc1ccccc1Cl)N1CCN(Cc2ccccc2)CC1,2.7,-0.6,-0.6,7.6,0.9,-0.9
COC(=O)c1ccc2nccnc2c1,11.7,5.8,-4.5,-5.1,-1.2,1.9
O=C(c1ccccc1)N(Cc1ccc(F)cc1)Cc1nc2ccccc2c(=O)[nH]1,-13.4,-4.5,18.3,-1.1,3.8,5.8
O=C1c2ccccc2C(c2nnnn2-c2ccc3c(c2)OCCO3)N1CCc1ccccc1F (centres undefined),/,-4.2,/,3.5,/,3.8
COCCN1C[C@@H](CO)O[C@@H](n2cnc3c(NC4CCC4)ncnc32)C1,-17.1,1.5,15.2,-3.5,-1.7,0.5
O=C1c2ccccc2C(=O)N1C/C=C/c1ccccc1,-1.2,5.4,4.4,-3.4,-5.3,-8.3
O=C(CN1CCC(O)CC1)N1c2ccccc2C=Cc2ccccc21,47.0*,-33.2,-24.3,19.4,-9.6,-10.3
CCCCN(C(=O)COC(=O)c1sccc1C)c1c(N)n(CCC)c(=O)[nH]c1=O,-10.6,-0.1,4.1,3.7,0.5,0.2
CSCCC(NC(=O)c1ccco1)C(=O)NCC1CCCCC1 (centres undefined),-23.9,9.8,24.4*,-11.7,-1.4,2.0
Cc1ccc(NS(=O)(=O)c2ccc(C(=O)OCC(=O)Nc3cc(C)on3)cc2)cc1,8.2,1.6,6.4,4.0,27.9*,25.9*
O=C(Oc1cccc(Nc2ncnc3ccccc23)c1)c1ccccc1Cl,25.0*,-26.8,-15.2,44.8*,2.6,0.9
C[C@@H]1CN([C@H](C)CO)C(=O)CCCn2nncc2CO[C@H]1CN(C)S(=O)(=O)c1cccc(F)c1,7.3,-3.1,-2.1,0.6,-3.7,-0.6
COc1ccc(C2/C(=C(/O)c3ccc4c(c3)CC(C)O4)C(=O)C(=O)N2CCCN2CCOCC2)cc1 (centres undefined),-20.7,20.0*,11.3,-21.7,-0.4,-0.1
Clc1ccc2c(-c3ccccc3)nc(-c3cccs3)nc2c1,/,-3.5,/,-0.3,/,3.7
SMILES,CHRM1 antagonist,M5 PAM,M1 PAM,CHRM5 antagonist,M1 ag,M5 ag
O=C(Nc1cc(C(F)(F)F)ccc1N1CCCCC1)C1=COCCO1,-6.8,-8.2,1.3,-1.7,-3.5,-0.8
Cc1cc(C2=CC(=O)C[C@H](c3ccc(F)cc3)C2)ccc1F,-6.4,-1.9,-3.0,3.2,-8.8,-1.1
COc1ccc2ccccc2c1C=NN1CCCCC1,9.4,-7.5,-8.5,20.1,21.4*,17.5
C#Cc1cccc(Nc2nc(NCc3ccccc3OC)nc3ccsc23)c1,34.6*,-17.0,-17.8,36.1*,-2.5,3.4
O=[N+]([O-])c1cc([N+](=O)[O-])c(Oc2cccc3ccccc23)cc1NN1CCCCC1,-9.2,8.6,29.6*,-13.2,9.7,3.4
CNC(=O)CSc1nnc(-c2ccco2)n1-c1ccc(C)cc1,-16.8,5.1,9.8,2.3,-2.8,-4.6
COCc1nnc(NC(=O)CSc2ccc(C)cc2)s1,-12.9,0.3,10.2,0.0,9.5,16.6
CCN(CC)C(=O)N1CCN(S(=O)(=O)c2ccccc2)CC1,-25.7,5.5,27.7*,3.2,-1.1,1.8
O=C(c1ccccc1)n1c2ccccc2c(=O)n1-c1ccccc1CCl,-29.6,-0.4,7.2,3.5,-6.3,-2.4
CCN=C1SC(CC(=O)Nc2ccc(C(F)(F)F)cc2)C(=O)N1CC (centres undefined),33.2*,-13.1,-23.1,18.8,-0.7,6.5
CC(C)Oc1ccc(C(=O)Nc2ccc(N3CCCC3)cc2)cc1,29.4*,-1.3,-12.6,1.4,-8.9,0.1
C[N+](C)(C)CCOC(=O)C1(c2ccccc2)CCCC1,98.9*,-15.3,-21.7,99.1*,-4.6,-11.8
Cc1cc(C)cc(N(CC(=O)NCc2ccco2)C(=O)c2snc(C(N)=O)c2N)c1,-4.5,-9.0,9.3,15.4,4.0,4.5
NCCCn1c(C(=O)c2cc(Cl)c(N)c(Cl)c2)c2ccc(C(F)(F)F)cc2[n+]1[O-],10.0,18.8*,3.4,-7.4,-0.7,7.1
CC(=O)Nc1cncc(-c2cccc(S(C)(=O)=O)c2)n1,-9.6,0.5,3.1,-0.8,-1.6,1.4

# High-throughput results: PubChem, The Scripps Research Institute Molecular Screening Center
